To fix the notation:
B1: tRNA (parent)
chain: GUUCCGUUGGCGUAAUGGUAACGCGUCUCCCUCCUAAGGAGAAGACUGCGGGUUCGAGUCCCGUACGGAACG

Fewer inactive variants are shown than the library holds.

In this data set the parent is B1. The data set is described as follows: yeast fitness relative to wild type (ratio to wild type); higher = fitter; tRNA-Arg(CCU), competitive growth, 37 C, YPD. The gist of the method: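 Genotype frequency changes were the basis for Darwinian fitness relative to wild type. The frequencies came from 100-nucleotide paired-end sequencing of gene amplicons from the start population and each end population of pooled yeast strains with tRNA-Arg(CCU) gene variants at the native locus. Competition ran in YPD at 37°C for 24 hours in six replicates, genotypes needed ≥ 100 starting reads, and estimates < 0.5 were set to 0.5.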
In the case of C11U A14U C34U, the yeast fitness is at most 0.5.
For C11U A14G C31A A42G the value was at most 0.5; for C11U A40U C46U G63C, at most 0.5.
For C11G G56A C62U the value was at most 0.5; for C11G U16A C31A A42G, 0.573; for C11G U13G C61U, at most 0.5.
The same measure for C11G G23C U35G G39C G50C C66A: at most 0.5.
Take C11G U16A A21G C24U: the yeast fitness is at most 0.5.
Turning to C11U A40U C55U G68A, the yeast fitness is at most 0.5.
In the case of C11G G41A U47A C49U U59C G67C A70U, the yeast fitness was at most 0.5.
In the case of C11U A15G U26G U28C C33A C55G, the yeast fitness is at most 0.5.
For C11G U32A the value was at most 0.5; for C11G G63C, 0.543; for C11G G63A, 0.605.
For C11G G52A A69C the value was at most 0.5; for C11U A20U C24U G38A C49A A70U, at most 0.5.
C11U A42U G67C: the yeast fitness came out at 0.536.
As for C11U A14G A37C C49U, the yeast fitness is at most 0.5.
For C11U A14G C29U G39A the value was at most 0.5.
For C11G U16A C29U C66A the value was at most 0.5; for C11G U13G C30U A37G A40U A57U, at most 0.5.
For C11G G67U A69C the value was 0.528; for C11G U32C G48A C60G, at most 0.5.
Consider C11U A14G C24G C27U G41A A42C C66U, for which the yeast fitness was at most 0.5.
In the case of C11U A20U C24U C33G U47A C49U, the yeast fitness was determined as 0.557.
Regarding C11U A42G C60G, the yeast fitness is at most 0.5.
For C11U A42C A65G the value was 0.658; for C11G U19A G25A C49U, at most 0.5; for C11U A43C C62U, 0.692.
Regarding C11U A14C G23A U26C C55U, the yeast fitness was at most 0.5.
On to C11G U16C C22U C55U G68U, for which the yeast fitness is at most 0.5.
For C11U A37G G52C A70U, the yeast fitness is at most 0.5.
With C11G U13G C55G C66U, the yeast fitness is at most 0.5.
For C11G U28A C62A, the yeast fitness was at most 0.5.
C11G U26C C31A A43U C61A: the yeast fitness is at most 0.5.
For C11U A37U C60U, the yeast fitness was 0.539.
C11G G44C A57C C60U: the yeast fitness amounted to 0.518.
With C11U A15C C27A G39C A65C, the yeast fitness worked out at 0.531.
Turning to C11U A14C C27G C31U C49G G58C, the yeast fitness was at most 0.5.
On to C11G U13C C27A U35A G48A U59C, for which the yeast fitness was at most 0.5.
For C11U A21C C27G G39C the value was 0.544; for C11U A21C C27G G44A A65U, at most 0.5.
The same measure for C11G G39C G56C C61U: at most 0.5.
C11U A20U G39A: the yeast fitness was at most 0.5.
As for C11U A15U A65U, the yeast fitness was at most 0.5.
The same measure for C11U A15U G41A: at most 0.5; for C11U A21C A36C A70U: at most 0.5.
With C11U A21C, the yeast fitness stood at 0.714.
As to C11U A14U C27U A36U A43G C46U A65U, the yeast fitness was at most 0.5.
In the case of C11U A14G C24G C27U A36G G41A A42C, the yeast fitness was at most 0.5.
Regarding C11G G48A G63A A65C, the yeast fitness is at most 0.5.
For the variant C11U A15G A45G, the yeast fitness was determined as 0.599.
The same measure for C11U A42G U59C C61U: at most 0.5.
For C11U A14U U16C G25C C27U C61G, the yeast fitness was at most 0.5.
The same measure for C11G U16A C30A: 0.583; for C11G U28A: at most 0.5.
As for C11U A43U G63C, the yeast fitness is 0.558.
The same measure for C11U A43U C46G: 0.723; for C11U A42G C46G G56C A65C: at most 0.5; for C11U A40G C46A: 0.792.
In the case of C11G U16A C24U G50C C66U, the yeast fitness is at most 0.5.
For C11U A40U the value was 0.787; for C11U A40C, 0.755.
For C11G U16A A65G the value was 0.567; for C11U A36U G48C U54C, at most 0.5; for C11G U13G A21G A65G, at most 0.5.
Regarding C11G U28G A37G, the yeast fitness was at most 0.5.
For C11U A20U G39A G41C C46A G68A the value was at most 0.5; for C11U A15C C29U A37G A69U, at most 0.5; for C11U A45G U59A, 0.526.
In the case of C11U A20G U47G G58A, the yeast fitness is at most 0.5.
For C11G G38A C61G the value was at most 0.5; for C11G G44C A57C, at most 0.5; for C11U A45C C62G A65C, at most 0.5.
The same measure for C11G U16A G48C A57U: at most 0.5; for C11U A14U A40G A42C A43G: at most 0.5; for C11U A15G G58C: 0.725.
For C11U A36U G48C, the yeast fitness was found to be 0.632.
For C11U A20U C22A U53G the value was at most 0.5; for C11G U28C C34U G44C G50C U53C, at most 0.5; for C11G G23C A36G A37G A70G, 0.55.
For C11U A36G G41A C49U G63A the value was at most 0.5; for C11U A21U C30G A42G, 0.755.
For C11U A20G C34G A40C G51C the value was at most 0.5.

(Values after the RNAGym collection of RNA variant scans (doi:10.1126/science.aae0568).)
